Compound activity (PubChem BioAssay)
The list is not random: actives were taken first. Their share in the collection is about 3.8%.
KCNK9 inh: KCNK9 potassium channel inhibitors, primary screen, HEK293 cells, thallium flux. Potassium channel subfamily K member 9 (Homo sapiens), Q9NPC2. FluxOR thallium flux fluorescence; active compounds read low. B-score at 10 µM. actives 1.2% (n = 310,000);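 active = ratio B-score over 3 SD below the library mean, with starting fluorescence within 5 SD of its mean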;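 note: negative B-score means less thallium flux so channel inhibition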
KCNQ1 act: potentiators or activators of KCNQ1 channel, primary screen, cell-based, thallium flux, high-throughput | Potassium voltage-gated channel subfamily KQT member 1 (Homo sapiens), P51787 | CHO-K1 KCNQ1, thallium flux FluxOR fluorescence; active compounds read high | B-score at 10 µM | actives 0.35% (n = 310,000) | AID 2648, 2010;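 active = fluorescence ratio B-score, a plate-corrected score, at least three library SD, with initial intensity B-score within 5 SD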
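Material: CHO-K1 cells stably expressing KCNQ1. Medium: assay buffer for compound exposure, DMSO matched across wells. Reagent: K+/Tl+ depolarizing stimulus. Compound dosing: single-concentration screen. Times: 37 °C overnight plating, 90-min dark dye load, 20-min compound pretreatment. Technique: FluxOR Tl+ flux fluorescence.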
hERG protect: hERG rescue from dofetilide block, primary screen, cell-based, CHO-hERG, FluxOR thallium flux, dofetilide IC70 | Voltage-gated inwardly rectifying potassium channel KCNH2 (Homo sapiens), Q12809 | dofetilide IC70 present | activation (rescue from dofetilide block), less the hit threshold, % at 10 µM | actives 0.51% (n = 310,000) | AID 1511, 2009;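 active = activation above the mean of controls blocked by dofetilide plus 5 SD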;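 note: thallium influx through hERG after potassium depolarization seen as dye fluorescence rise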
Target sequence (Q12809 whole entry, looked up): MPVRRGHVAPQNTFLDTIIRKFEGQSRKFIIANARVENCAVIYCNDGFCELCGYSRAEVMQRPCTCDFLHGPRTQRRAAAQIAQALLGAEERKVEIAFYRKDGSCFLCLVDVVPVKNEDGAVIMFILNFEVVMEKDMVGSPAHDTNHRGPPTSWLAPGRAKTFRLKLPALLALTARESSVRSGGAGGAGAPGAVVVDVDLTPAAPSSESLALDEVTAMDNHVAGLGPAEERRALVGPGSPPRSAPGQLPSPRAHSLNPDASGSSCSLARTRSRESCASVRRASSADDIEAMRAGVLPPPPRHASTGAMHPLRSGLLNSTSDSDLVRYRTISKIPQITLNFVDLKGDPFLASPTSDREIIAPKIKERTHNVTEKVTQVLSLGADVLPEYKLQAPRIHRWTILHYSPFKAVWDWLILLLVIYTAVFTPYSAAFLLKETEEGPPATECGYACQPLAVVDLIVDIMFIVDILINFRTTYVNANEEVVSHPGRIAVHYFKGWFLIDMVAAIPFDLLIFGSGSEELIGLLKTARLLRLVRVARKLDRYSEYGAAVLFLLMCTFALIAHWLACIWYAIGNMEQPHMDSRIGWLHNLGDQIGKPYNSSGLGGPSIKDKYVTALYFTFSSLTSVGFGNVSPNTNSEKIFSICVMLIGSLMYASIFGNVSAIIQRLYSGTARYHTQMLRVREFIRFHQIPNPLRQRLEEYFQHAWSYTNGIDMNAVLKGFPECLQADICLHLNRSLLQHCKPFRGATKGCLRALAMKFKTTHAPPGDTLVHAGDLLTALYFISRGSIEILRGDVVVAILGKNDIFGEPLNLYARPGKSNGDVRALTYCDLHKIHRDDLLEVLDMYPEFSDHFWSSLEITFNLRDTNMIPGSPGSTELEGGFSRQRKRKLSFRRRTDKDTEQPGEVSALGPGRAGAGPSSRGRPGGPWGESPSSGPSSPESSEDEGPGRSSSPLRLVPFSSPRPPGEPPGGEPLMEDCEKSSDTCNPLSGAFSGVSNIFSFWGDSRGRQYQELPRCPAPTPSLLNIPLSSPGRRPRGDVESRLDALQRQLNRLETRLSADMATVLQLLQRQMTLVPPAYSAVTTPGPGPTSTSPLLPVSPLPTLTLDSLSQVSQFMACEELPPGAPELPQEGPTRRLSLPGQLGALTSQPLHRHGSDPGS
Kir21 inh: inhibitors of mouse Kir2.1 inward-rectifier potassium channel; Inward rectifier potassium channel 2 (Mus musculus), P35561; HEK293-Kir2.1, FluxOR thallium flux fluorescence; active compounds read low; B-score at 10 µM; actives 0.85% (n = 310,000); AID 1672, 2009;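 active = fluorescence ratio B-score at or below minus 3 SD of library scores, with starting-brightness B-score within 2 SD, cut at about -4.2 in these data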;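 note: channel flux triggered by added potassium and thallium sulfate stimulus; B-score of peak minus minimum fluorescence over baseline after thallium stimulus; more negative B-score means stronger Kir2.1 block with less thallium influx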
KCNK3 block: human KCNK3 channel inhibitors, primary screen, CHO cells, FluxOR thallium flux, B-score; FluxOR fluorescence; active compounds read low; actives 0.84% (n = 340,000); Potassium channel subfamily K member 3 (Homo sapiens), O14649; B-score at 10 µM;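 active = B-score under library mean minus 4 SD, starting fluorescence ratio at most library mean plus 5 SD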;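 note: more negative B-score means stronger inhibition of thallium flux through KCNK3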
KCNQ1 block: inhibitors of human KCNQ1 channel, primary screen, cell-based, thallium flux, high-throughput. Potassium voltage-gated channel subfamily KQT member 1 (Homo sapiens), P51787. CHO-K1 KCNQ1, FluxOR thallium flux fluorescence; active compounds read high. B-score at 10 µM. actives 1.3% (n = 310,000). AID 2642, 2010;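 active = compounds whose thallium flux B-score, printed positive for inhibition, exceeds three library SD while starting fluorescence stays within three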;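 note: channel opened by potassium depolarization with thallium stimulus after 20 min compound exposure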
* = called active by the depositor; i = inactive; . = no result shown.

SMILES	KCNK9 inh	KCNQ1 act	hERG protect	Kir21 inh	KCNK3 block	KCNQ1 block
Cc1ccc2nc(-c3ccccc3)cc(C(=O)N3CCN(c4ccccc4O)CC3)c2c1	i	i	-35	1.7	i	12*
CCCCCc1ccc(OCCCC[n+]2cccc(C)c2)c(CCCCC)c1	-7.5*	i	-27	-5.1*	i	10*
CCOc1ccc(Br)cc1CC(=O)O	i	i	-7	-0.41	i	i
COc1ccc(Cl)cc1NC(=O)CN(C)C1CCCCC1	i	i	-9	-0.5	i	i
O=C(NCCc1cccc(Cl)c1)c1ccc(OC2CCN(Cc3ccccn3)CC2)cc1	i	i	-19	-5.4*	i	i
Cc1cn2c(nc1=O)OC1C(O)C(COC(=O)c3ccccc3)OC12 (configuration not stated)	i	i	5.0*	0.51	i	i
COc1ccc(C(=O)NNC(=O)c2ccc(S(=O)(=O)N3CC(C)OC(C)C3)cc2)cc1 (configuration not stated)	i	i	-7	1.2	i	7*
CC(C)NC(=O)/C(C#N)=C\c1ccc(N(C)C)o1	-7*	i	-21	-3.7	i	i
O=C(Nc1ccc(Oc2ccc(NC(=O)Nc3ccc([N+](=O)[O-])cc3)cc2)cc1)Nc1ccc([N+](=O)[O-])cc1	i	i	-18	-0.97	i	8*
O=C(/C=C/c1ccccc1)CC(O)(c1ccccc1)C(F)(F)F (configuration not stated)	i	i	-10	-6.3*	i	i
Cc1cccc(NC(=O)C(C)C(=O)c2ccccc2)c1 (configuration not stated)	i	i	-8	-0.24	i	i
O=C(COC(=O)c1ccc(S(=O)(=O)N2CCCCC2)cc1)Nc1ccccc1Cl	.	.	.	.	i	.
CC(C)(C)[C@H]1CCC(=O)N([C@H](CSc2ccccc2)Cc2ccccc2)CC1	-6.8*	i	-9	-1.4	i	i
COc1ccc(C(=O)OC(C)C(=O)NC(C)CCc2ccccc2)cc1OC (configuration not stated)	i	i	-2	-0.13	i	i
O=C(Nc1cccc(Cl)c1)Nc1nc(-c2ccc(Cl)cc2)cs1	i	i	-8	-1.2	i	8*
CC(NC(=O)COC(=O)/C(=C/c1cccs1)c1cccs1)c1ccccc1 (configuration not stated)	-6.8*	i	-9	-0.6	i	i
CCCCn1c(=O)[nH]c(=O)c2c1nc(Cn1ncc(Cl)c(Cl)c1=O)n2CCC	i	11*	-17	0.06	i	i
Cc1ccc(-c2csc(NC(=O)Cc3ccc(F)cc3)n2)o1	i	14*	-14	0.13	i	i
O=C(CSc1ccc2nnc(-c3cccnc3)n2n1)Nc1ccc(F)cc1F	i	i	-4	1.7	i	i
O=C(COC(=O)c1ccc2ncsc2c1)Nc1ccccc1Cl	.	.	.	.	i	.
Cc1ccc(CSCCNS(=O)(=O)c2ccc(C)cc2)cc1	i	i	-3	-5.5*	i	i
CCOc1ccc(OCc2cccc(C(=O)Nc3ccc(CN4CCCCC4)cc3)c2)cc1	i	i	-22	-1.9	i	6*
COc1cc(NC(=O)c2ccccc2OCc2ccccc2)cc(OC)c1OC	i	i	11*	-0.1	i	i
CCN1C(=O)N[C@@H](c2ccco2)C(C(=O)OC)=C1C	i	i	-6	-1.2	i	i
Cc1ccc2nc3sc(C(=O)Nc4ccc(N5CCOCC5)cc4)c(N)c3cc2c1	i	i	-1	0.17	.	i
SMILES	KCNK9 inh	KCNQ1 act	hERG protect	Kir21 inh	KCNK3 block	KCNQ1 block
Cc1cc(C)c(C#N)c(N2CCN(Cc3ccc4c(c3)OCO4)CC2)n1	i	i	-5	-2.2	i	i
CN(C)Cc1ccccc1Sc1ccccc1Br	i	i	-4	-0.4	i	i
CCOC(=O)c1ccccc1NC(=O)c1cccc([N+](=O)[O-])c1	i	i	-4	1.4	i	i
COc1ccc(NC(=O)CN(C)C(=O)c2cc3c(s2)CCC(C)C3)cc1 (configuration not stated)	i	i	-13	-1.5	i	i
Cc1cc(C)cc(N(CC(=O)N2CCCCCC2)S(C)(=O)=O)c1	i	i	-2	-0.38	i	i
Cc1cc(C)cc(-n2ncc3c2CCCC3NC(=O)c2ccccc2N2CCOCC2)c1 (configuration not stated)	i	i	-11	0.19	i	i
Oc1c(CN2CCOCC2)cc(-c2ccccc2)cc1CN1CCOCC1	i	i	35*	-0.63	i	i
CN(Cc1ccccc1F)C(=O)c1sccc1-c1ccccc1	i	i	-12	-12*	i	i
N=c1n(CCN2CCCCC2)c2ccccc2n1CC(O)c1cccc(Br)c1 (configuration not stated)	i	i	-10	-6.8*	i	i
COc1cc(Br)c(CN2C(=O)NC3(CCCCCC3)C2=O)cc1OC	i	i	-5	1.4	i	i
COc1ccc(Cl)cc1C(=O)N(Cc1nc(-c2cccc(C)c2)no1)C(C)C	i	i	-11	-1.3	i	i
Nc1nc(=O)n(C2CC(O)C(CO)O2)cc1F (configuration not stated)	.	.	.	.	i	.
Cc1cc(NS(=O)(=O)c2ccc(Nc3nc(-c4sc(NC(=O)c5ccccc5)nc4C)cs3)cc2)no1	i	i	-16	-4.3*	.	7*
CCOC(=O)CSc1nc2sc3c(c2c(=O)n1C1CCCCC1)CCN(C)C3	i	i	-12	-0.26	i	i
Cc1c(N=C2N=C(NC(=O)NC(C)(C)C)c3ccccc32)c(=O)n(-c2ccccc2)n1C	i	i	-3	2.1	i	i
O=C(O)Cn1c(SCCOc2ccc(Cl)cc2)nc2ccccc21	i	i	0	-1.7	i	i
CCOc1ccc(C(=O)NCC(C)NC(=O)c2ccc(OCC)cc2)cc1 (configuration not stated)	i	i	-4	3.9	i	14*
Cc1ccc(NC(=S)Nc2cccc3ccccc23)cc1	i	i	-6	-1.1	i	i
